An excerpt weighted towards active compounds, which were near 2.5% of everything screened.
NS3 helicase inh = inhibitors of Hepatitis C virus NS3 helicase; NS3 helicase DNA unwinding, Cy5 molecular beacon fluorescence; inhibition, % at 10.9 µM; 290,000 tested, 0.56% active; AID 1800;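 active means inhibition above the mean of all tested compounds plus 3 SD, set per campaign, cut at about 35% in these data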;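 further: 0% = DMSO wells and 100% = thioflavine S control wells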
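Control set: DMSO versus 110 µM thioflavine S; Material: NS3 helicase fragment of HCV; Measured by: Cy5 fluorescence at 0 and 60 min, beacon hairpin quenching; Read-out basis: percent inhibition from t60/t0 fluorescence ratio; Times: reaction time 60 min, 25 °C; Repeats: single replicate; Compound dosing: single dose, 10.9 µM nominal final, DMSO 0.8% final.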
SUMO1-SIM PPI = alters human SUMO1 binding to SIM partners; P63165; SUMO1 binding to a labelled peptide, TR-FRET, 1 h; inhibition, % at 20 µM; 360,000 tested, 0.33% active; AID 602429; in the data active means inhibition above about 37%
MBD2 DNA inh = MBD2-methylated oligo binding inhibition. Q9UBB5. TR-FRET, MBD2 binding to methylated oligonucleotide. inhibition, % at 4.4 µM. 370,000 tested, 0.31% active. AID 686964; in the data active means inhibition above about 13%
UHRF1 MBD2 ctr = UHRF1 methyl-DNA binding inhibition; UHRF1 binding to methylated oligo, TR-FRET; inhibition, % at 4.4 µM; 370,000 tested, 0.75% active; Q96T88; AID 687016; in the data active means inhibition above about 21%;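 further: UHRF1 SRA domain binding a hemimethylated CpG hairpin DNA probe; 0% = median of test compound wells and 100% = reference inhibitor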
DSG3 Ab inh = human desmoglein-3 autoantibody binding inhibition | 310,000 tested, 0.48% active | DSG3-coupled beads, scFv-anti-DSG3-GFP binding, flow cytometry; hits give low values | AID 588358 | P32926 | binding (percent of control), % at 10 µM;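 active means binding more than 3 SD below its plate's average and above zero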;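 further: hits lower antibody fragment binding to DSG3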
Target sequence (P32926 whole entry, looked up, the tested form may be a part): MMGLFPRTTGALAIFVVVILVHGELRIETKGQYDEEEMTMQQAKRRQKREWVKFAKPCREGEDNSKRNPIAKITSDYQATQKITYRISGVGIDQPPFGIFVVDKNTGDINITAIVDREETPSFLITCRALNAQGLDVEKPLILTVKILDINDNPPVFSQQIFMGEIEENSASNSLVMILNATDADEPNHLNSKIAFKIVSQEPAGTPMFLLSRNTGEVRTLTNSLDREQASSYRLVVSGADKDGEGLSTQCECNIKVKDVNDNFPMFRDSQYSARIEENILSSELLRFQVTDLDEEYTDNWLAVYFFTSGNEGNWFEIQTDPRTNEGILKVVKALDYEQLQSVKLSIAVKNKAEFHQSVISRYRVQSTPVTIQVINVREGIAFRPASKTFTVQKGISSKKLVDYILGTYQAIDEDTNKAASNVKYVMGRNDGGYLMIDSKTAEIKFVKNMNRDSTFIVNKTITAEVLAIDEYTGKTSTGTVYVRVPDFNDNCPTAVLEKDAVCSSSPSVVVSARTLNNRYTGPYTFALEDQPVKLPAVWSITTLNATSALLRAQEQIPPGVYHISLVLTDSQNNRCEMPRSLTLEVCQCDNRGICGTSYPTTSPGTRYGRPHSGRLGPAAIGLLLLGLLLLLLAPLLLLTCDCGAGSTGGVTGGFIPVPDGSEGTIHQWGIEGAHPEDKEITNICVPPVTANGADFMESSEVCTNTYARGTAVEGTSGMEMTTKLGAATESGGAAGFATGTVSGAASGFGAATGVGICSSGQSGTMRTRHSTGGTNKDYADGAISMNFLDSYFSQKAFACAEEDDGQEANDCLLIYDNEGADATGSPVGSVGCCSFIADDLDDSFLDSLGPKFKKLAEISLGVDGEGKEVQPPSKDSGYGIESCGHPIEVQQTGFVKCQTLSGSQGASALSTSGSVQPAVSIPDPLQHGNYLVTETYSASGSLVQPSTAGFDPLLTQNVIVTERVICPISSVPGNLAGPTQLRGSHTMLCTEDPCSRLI
DNMT1 block = blocks human DNA methyltransferase DNMT1; DNMT1 molecular beacon, Hinp1I cleavage, fluorescence; inhibition (reported as % activation of signal), % at 10 µM; 360,000 tested, 0.83% active; in the data active means inhibition above about 50%
DNMT1 interf DR = counter-screen for DNMT1 inhibitors: spectral interference, dose response; 200 tested, under 10 active; molecular beacon fluorescence; shares compounds with DNMT1 block; IC50, µM; call rule not given here
DNMT1 confirm = DNMT1 inhibition confirmation, single concentration; shares compounds with DNMT1 block; DNMT1 molecular beacon HinP1I cleavage, fluorescence; inhibition, % at 10 µM; 2,300 tested, 8% active; AID 602385;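 active means average inhibition of at least 30% in the single-concentration confirmation test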
DNMT1 interf = counter-screen for DNMT1 inhibitors: spectral interference. shares compounds with DNMT1 block. DNMT1 molecular beacon spectral interference counterscreen, fluorescence 485/520. activation (fluorescence interference), % at 10 µM. 2,300 tested, 1% active. AID 602387;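 active means activation of at least 30% at 10 µM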;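 further: DNMT1 catalytic domain with a HinP1I cleavage step and a FAM/dabcyl DNA beacon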
* = called active by the depositor; / = not tested or not shown.

SMILES	NS3 helicase inh	SUMO1-SIM PPI	MBD2 DNA inh	UHRF1 MBD2 ctr	DSG3 Ab inh	DNMT1 block	DNMT1 confirm	DNMT1 interf	others
NC(=O)c1nsc(C(=O)N(c2ccccc2)C(C(=O)NC2CCCC2)c2cccs2)c1N (stereo not drawn)	17	-3	-3	3	/	54*	6	0
Cc1cc(C(=O)O)ccc1-c1ccc(/C=C2\NC(=O)N(Cc3ccc(F)cc3)C2=O)o1	1	29	6	15	95	64*	20	0
CC1(OC(=O)C2CCCC2)C(=O)C=C2C=C3CCCCN3C=C2C1=O (stereo not drawn)	/	-5	/	/	103	15	/	/
O=C(Nc1ccc(Cl)cc1)c1cc(-c2cccs2)on1	2	16	-1	4	100	50*	1	2
O=C(Nc1cccc(S(=O)(=O)N2CCCCC2)c1)[C@@H]1CCCN1S(=O)(=O)c1ccccc1C(F)(F)F	/	-3	3	6	104	-7	/	/
O=C1N/C(=C/c2ccc(Br)cc2)C(O)=C1C=NCc1ccccc1	5	-3	-3	-1	102	62*	0	1
COc1ccc(NC(=O)CC2Nc3cc(C)c(C)cc3NC2=O)c([N+](=O)[O-])c1 (stereo not drawn)	4	-21	-3	0	84	59*	1	2
COc1ccc(S(=O)(=O)N2CCOCC2)cc1C(=O)Nc1ccon1	-3	12	-2	1	119	3	/	/
Cc1cc(SCC(=O)NC(=O)NCc2ccco2)nc2ccccc12	13	4	-1	-2	106	-1	/	/
CC(C)(C)c1ccc(Cn2nnc3c(=O)[nH]c(C4CCN(C(=O)Cc5cccs5)CC4)nc32)cc1	-13	3	-3	-1	92	-10	/	/
COC(=O)[C@]1(Cc2ccccc2)N[C@H](CN(C)S(=O)(=O)c2ccc(OC)cc2)[C@@H]2C(=O)N(C)C(=O)[C@@H]21	/	4	-5	2	103	2	/	/
CCCC(=O)Nc1c(-c2ccccc2)[nH][nH]c1=O	/	-2	1	-9	/	-14	/	/
C[C@H]1CCCCO[C@H](CN(C)Cc2ccccc2)[C@@H](C)CN([C@@H](C)CO)C(=O)c2cc(NC(=O)CCC(F)(F)F)ccc2O1	/	2	0	2	104	65*	5	4
Cc1ccc(CN2C(=O)N/C(=C\c3cccn3-c3cccc(C(=O)O)c3)C2=O)cc1	4	-10	2	17	103	91*	9	-2
O=C1CCC(=O)N(O)CCCCCNC(=O)CCC(=O)N(O)CCCCNC(=O)CCC(=O)N(O)CCCCCN1	/	-1	7	-2	/	7	/	/
Cc1cccc(NC(=O)Cn2nc(-c3ccco3)ccc2=O)c1C	18	-15	4	-2	103	3	/	/
Cc1ccc(-n2[nH]c(C)c(/C=N/Nc3ccc([N+](=O)[O-])cc3[N+](=O)[O-])c2=O)cc1C	16	2	-1	-11	92	-49	/	/
COc1cccc(NC(=O)Cn2nnc(C(=O)NCc3ccc4c(c3)OCO4)c2N)c1	2	-2	-3	-1	90	-3	/	/
CCN(c1ccccc1)S(=O)(=O)c1cc(NC(=O)CSc2n[nH]c(=O)[nH]c2=O)ccc1Cl	12	4	7	3	98	65*	3	8
CCCCCCc1cc2cc(-c3nnc(-c4ccccc4OC)o3)c(=O)oc2cc1O	5	3	1	3	105	100*	6	11
CCOc1ccc(S(=O)(=O)N2CCN(S(=O)(=O)c3ccc(C)c(C)c3)CC2)cc1	11	13	2	4	94	23	/	/
Cc1ncc([N+](=O)[O-])n1CCOC(=O)c1cc(Cl)cc(Cl)c1N	25	-3	2	3	104	60*	4	3
CCOC(=O)C1=C(COC(=O)/C=C/c2ccco2)NC(=O)NC1C (stereo not drawn)	/	12	5	13	93	72*	7	-3
CCCCCn1c(CN2CCCCC2C)nc2c1c(=O)n(C)c(=O)n2C (stereo not drawn)	-10	0	-3	-2	/	0	/	/
COc1ccc(CC(=O)NCc2n[nH]c(=S)n2-c2cccc(C)c2)cc1	-3	8	2	0	100	-5	/	/
SMILES	NS3 helicase inh	SUMO1-SIM PPI	MBD2 DNA inh	UHRF1 MBD2 ctr	DSG3 Ab inh	DNMT1 block	DNMT1 confirm	DNMT1 interf	others
CC(C)CCNC(=O)C1CCN(S(=O)(=O)c2ccc3nc4c(c(C(=O)O)c3c2)CCCCC4)CC1	-14	0	-5	0	100	-1	/	/
CC1(C)C(=O)Nc2ccccc2N1C(=O)COc1cccnc1[N+](=O)[O-]	7	-9	-2	7	98	58*	5	2
CCc1nnc(NC(=O)c2oc3cc(C)c(C)cc3c2C)s1	-8	-3	-2	4	106	53*	1	-1
Cc1cc(NC(=O)C2CCCCC2)ncc1NC(=O)c1ccccn1	7	2	-1	-1	103	4	/	/
CC1CCC2(CC1)NC(=O)N(CC(=O)Nc1sc3c(c1C(N)=O)CCC3)C2=O (stereo not drawn)	0	18	8	11	95	70*	5	-1
COc1ccc2c3c([nH]c2c1)C(C)N(CCC(=O)NN)CC3 (stereo not drawn)	-71	-3	1	-2	87	64*	4	4
Cn1ccsc1=NC(=O)c1ccc([N+](=O)[O-])o1	4	-19	-3	1	102	59*	3	0
CCOC(=O)c1nn(-c2ccc(F)cc2)c(=O)cc1OCC(=O)Nc1ccc(OCC)cc1	/	36	-4	14	100	69*	80*	-1	DNMT1 interf DR=>99
Cc1cc2cc(CNS(=O)(=O)c3ccc4ccccc4c3)ccc2n1C	2	-17	-2	-4	83	54*	4	1
CCOc1ccc(NC(=O)c2ccc(N)cc2)cc1	0	-1	-7	0	106	-2	/	/
N#CC(C#N)=Cc1cccn1-c1ccc(C(=O)O)cc1	4	-6	12	43*	101	101*	21	-1
COc1ccc(N2CCCC2=O)cc1S(=O)(=O)N1CCOCC1	/	4	-2	0	99	72*	1	3

High-throughput results from PubChem.
